Assays:
Format in all cases: functional, cell-based
CNE = experiment: Cytotoxicity against human CNE1 cells after 48 hrs by MTT assay
How it was run: (§1)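 Growth inhibition in nasopharyngeal carcinoma lines (CNE1, CNE2, HONE-1, SUNE-1) and HT-29 colon cells. IC50 values are the mean ± SD of three experiments, with cisplatin as positive control.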

HONE1 cell line = experiment: Cytotoxicity against human HONE1 cells after 48 hrs by MTT assay; details: HONE1, 48 h; how it was run: as §1
CNE-2 = experiment: Cytotoxicity against human CNE2 cells after 48 hrs by MTT assay; details: CNE-2, 48 h; how it was run: as §1
HT-29 = experiment: Cytotoxicity against human HT-29 cells after 48 hrs by MTT assay; details: HT-29, 48 h; how it was run: as §1
SUNE1 = experiment: Cytotoxicity against human SUNE1 cells after 48 hrs by MTT assay; details: SUNE1, 48 h; how it was run: as §1

Row | SMILES | IC50 (CNE) [µM] | IC50 (HONE1 cell line) [µM] | IC50 (CNE-2) [µM] | IC50 (HT-29) [µM] | IC50 (SUNE1) [µM]
1 | C=C1C(=O)O[C@@H]2[C@H]3C(C)=CC[C@H]3[C@](C)(O)C[C@H](OC(=O)/C(C)=C\C)[C@@H]12 | 7.3 | 7.6 | 7.4 | > 10 | 5.6
2 | C=C1C(=O)O[C@H]2[C@H]1[C@@H](OC(=O)/C(C)=C/C)C[C@@](C)(O)[C@]13C=C[C@](C)([C@H]21)[C@]1(C3)C(=O)O[C@@H]2[C@H]3C(C)=CC[C@H]3[C@](C)(O)C[C@H](O)[C@H]21 | > 10 | 7.5 | > 10 | > 10 | > 10
3 | C=C1C(=O)O[C@H]2[C@H]1[C@@H](O)C[C@@](C)(O)[C@]13C=C[C@](C)([C@H]21)[C@]1(C3)C(=O)O[C@@H]2[C@H]3C(C)=CC[C@H]3[C@](C)(O)C[C@H](OC(=O)/C(C)=C\C)[C@H]21 | > 10 | > 10 | > 10 | > 10 | > 10
4 | C=C1C(=O)O[C@@H]2[C@@H]3[C@@]4(C=C[C@@]3(C)[C@]3(C4)C(=O)O[C@@H]4[C@H]5C(C)=CC[C@H]5[C@](C)(O)C[C@H](OC(=O)/C(C)=C/C)[C@H]43)[C@](C)(O)CC[C@@H]12 | > 10 | > 10 | > 10 | > 10 | > 10
5 | C/C=C(\C)C(=O)O[C@H]1C[C@@](C)(O)[C@@H]2CC=C(C)[C@@H]2[C@H]2OC(=O)[C@H](C)[C@@H]21 | > 10 | > 10 | > 10 | > 10 | > 10
6 | C/C=C(/C)C(=O)O[C@H]1C[C@@](C)(O)[C@@H]2CC(=O)C(C)=C2[C@H]2OC(=O)[C@@H](C)[C@H]12 | > 10 | > 10 | > 10 | > 10 | > 10
7 | C=C1C(=O)O[C@@H]2[C@H]3C(C)=CC[C@H]3[C@](C)(O)C[C@H](OC(=O)/C(C)=C/C)[C@@H]12 | 7.9 | 6.5 | > 10 | > 10 | 3
8 | C=C1C(=O)O[C@@H]2[C@@H]3[C@@]4(C=C[C@@]3(C)[C@]3(C4)C(=O)O[C@@H]4[C@H]5C(C)=CC[C@H]5[C@](C)(O)C[C@H](O)[C@H]43)[C@](C)(O)CC[C@@H]12 | > 10 | > 10 | > 10 | > 10 | > 10
